ChEMBL document CHEMBL1158499, “Synthesis and antidepressant activity of optical isomers of 2-(4-benzylpiperazin-1-yl)-1-(5-chloro-6-methoxynaphthalen-2-yl) propan-1-ol (SIPI5056)” (Bioorg Med Chem Lett, 2010)

Key:
Mus musculus [1] = test: (§1) Toxicity in po dosed mouse; type: organism-based; conditions: in vivo
In short: (§2)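 Acute toxicity was tested in mice given the compound orally. The LD50 was reported in mg/kg or g/kg.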

[2] = target: Sodium-dependent dopamine transporter (Rattus norvegicus, UniProt P23977); test: Inhibition of [3H]dopamine reuptake at rat brain frontal cortex dopamine transporter; type: tissue-based
In short: (§3)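 Rat frontal cortex synaptosomes prepared at 4 °C: tissue homogenized in ice-cold 0.32 M sucrose, spun at 1500g for 10 min, and the supernatant spun at 20,000g for 30 min. The pellet was resuspended in buffer and protein measured. Synaptosomes were preincubated with compound 5 min at 37 °C, then given 300 nM [3H]-DA or [3H]-NA for 5 min at 37 °C. Uptake was stopped on ice and samples filtered and washed with artificial cerebral fluid before scintillation counting. Active uptake was taken as the 37 °C minus 0 °C difference.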

Mus musculus [3] = test: Antidepressant activity in po dosed mouse by forced tail suspension assay; type: functional
In short: (§4)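 Mice received a single oral dose of each isomer; the ED50 (mg/kg) was derived from the forced swimming and tail suspension tests.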

Transporter = Transporter (Rattus norvegicus, UniProt Q63380); test: Inhibition of [3H]norepinephrine reuptake at rat brain frontal cortex norepinephrine transporter; type: tissue-based; in short: as §3
[4] = target: Sodium-dependent serotonin transporter (Rattus norvegicus, UniProt P31652); test: Inhibition of [3H]5HT reuptake at rat brain frontal cortex serotonin transporter; type: tissue-based
In short: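 Rats were decapitated and the frontal cortex was dissected on ice. The tissue was homogenised in ice-cold 0.32 M sucrose and spun at 1500g for 10 min, then the supernatant at 20,000g for 30 min (4 °C). Synaptosomes were preincubated with compound for 5 min at 37 °C. [3H]-5-HT (300 nM) was added for 5 min at 37 °C. The reaction was stopped on ice, then filtered and counted. Active uptake was taken as the 37 °C minus 0 °C difference.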

Mus musculus [5] = test: Antidepressant activity in po dosed mouse by forced swimming test; type: functional; in short: as §4
[6] = as §1; type: organism-based; conditions: in vivo; in short: as §2

Transporter, sequence (Q63380 whole entry): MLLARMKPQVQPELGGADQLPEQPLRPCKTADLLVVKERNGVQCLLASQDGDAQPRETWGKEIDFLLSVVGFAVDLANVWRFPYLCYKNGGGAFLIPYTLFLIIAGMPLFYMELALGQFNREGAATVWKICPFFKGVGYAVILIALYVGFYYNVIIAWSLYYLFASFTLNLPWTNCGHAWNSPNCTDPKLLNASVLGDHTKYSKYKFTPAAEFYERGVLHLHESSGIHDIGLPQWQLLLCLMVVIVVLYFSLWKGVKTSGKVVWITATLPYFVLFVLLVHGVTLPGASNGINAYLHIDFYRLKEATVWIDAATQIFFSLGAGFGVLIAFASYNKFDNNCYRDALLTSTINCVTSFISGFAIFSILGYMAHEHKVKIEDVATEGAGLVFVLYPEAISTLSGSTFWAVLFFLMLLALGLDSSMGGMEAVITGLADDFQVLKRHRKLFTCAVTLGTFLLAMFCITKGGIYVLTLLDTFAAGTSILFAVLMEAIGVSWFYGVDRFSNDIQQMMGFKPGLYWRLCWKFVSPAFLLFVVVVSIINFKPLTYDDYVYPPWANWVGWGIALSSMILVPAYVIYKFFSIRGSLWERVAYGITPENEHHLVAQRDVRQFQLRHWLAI
Sodium-dependent serotonin transporter, sequence (P31652 whole entry): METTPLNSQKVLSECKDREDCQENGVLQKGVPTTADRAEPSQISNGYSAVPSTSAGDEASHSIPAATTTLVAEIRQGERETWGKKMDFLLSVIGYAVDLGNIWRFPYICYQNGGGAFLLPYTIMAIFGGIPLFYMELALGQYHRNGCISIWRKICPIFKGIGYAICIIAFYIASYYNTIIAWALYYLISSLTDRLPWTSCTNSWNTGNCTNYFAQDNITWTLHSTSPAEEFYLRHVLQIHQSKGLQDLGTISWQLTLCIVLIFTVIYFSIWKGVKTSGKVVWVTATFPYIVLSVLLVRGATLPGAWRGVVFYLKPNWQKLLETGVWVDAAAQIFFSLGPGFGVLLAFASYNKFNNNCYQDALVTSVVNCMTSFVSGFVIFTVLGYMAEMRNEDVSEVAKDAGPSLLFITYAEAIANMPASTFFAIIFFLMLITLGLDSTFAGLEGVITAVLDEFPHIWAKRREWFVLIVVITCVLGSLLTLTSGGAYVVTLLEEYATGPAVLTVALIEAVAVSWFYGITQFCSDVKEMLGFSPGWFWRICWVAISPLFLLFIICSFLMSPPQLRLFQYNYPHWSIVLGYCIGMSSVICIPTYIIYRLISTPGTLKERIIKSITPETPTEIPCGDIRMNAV
Sodium-dependent dopamine transporter, sequence (P23977 whole entry): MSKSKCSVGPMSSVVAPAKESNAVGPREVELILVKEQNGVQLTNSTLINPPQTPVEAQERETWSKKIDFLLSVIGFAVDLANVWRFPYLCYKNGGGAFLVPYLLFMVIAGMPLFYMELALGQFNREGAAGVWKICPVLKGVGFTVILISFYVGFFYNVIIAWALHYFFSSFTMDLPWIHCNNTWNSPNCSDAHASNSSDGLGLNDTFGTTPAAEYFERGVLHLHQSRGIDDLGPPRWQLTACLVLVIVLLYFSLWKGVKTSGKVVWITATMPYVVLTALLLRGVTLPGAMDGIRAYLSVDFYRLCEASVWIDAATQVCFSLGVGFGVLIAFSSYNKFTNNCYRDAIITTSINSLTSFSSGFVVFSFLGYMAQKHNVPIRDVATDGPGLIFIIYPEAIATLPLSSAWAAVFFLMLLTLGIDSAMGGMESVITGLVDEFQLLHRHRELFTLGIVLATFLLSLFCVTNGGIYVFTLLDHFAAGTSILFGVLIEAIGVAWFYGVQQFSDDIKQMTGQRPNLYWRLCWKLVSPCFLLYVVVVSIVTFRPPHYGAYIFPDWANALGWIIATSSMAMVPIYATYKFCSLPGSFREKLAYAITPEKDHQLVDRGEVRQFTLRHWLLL

Row | Compound | LD50 (Mus musculus [1]) | IC50 [2] | ED50 (Mus musculus [3]) | IC50 (Transporter) | IC50 [4] | ED50 (Mus musculus [5]) | LD50 [6]
1 | COc1ccc2cc([C@H](O)[C@@H](C)N3CCN(Cc4ccccc4)CC3)ccc2c1Cl (racemic) | > 220 mg/kg |  |  |  |  |  | 
2 | COc1ccc2cc([C@H](O)[C@H](C)N3CCN(Cc4ccccc4)CC3)ccc2c1Cl | 300 mg/kg | > 1000 µM | 27.9 mg/kg | 425 nM | 825 nM |  | 
3 | COc1ccc2cc([C@H](O)[C@H](C)N3CCN(Cc4ccccc4)CC3)ccc2c1Cl (racemic) | > 1500 mg/kg |  |  |  |  |  | 
4 | COc1ccc2cc([C@H](O)[C@@H](C)N3CCN(Cc4ccccc4)CC3)ccc2c1Cl | 1171 mg/kg | 10 µM | 16.5 mg/kg | 7000 nM | 548 nM | 24.5 mg/kg | 
5 | COc1ccc2cc([C@@H](O)[C@H](C)N3CCN(Cc4ccccc4)CC3)ccc2c1Cl |  |  | 12.6 mg/kg | 185 nM |  |  | 1030 mg/kg
6 | COc1ccc2cc([C@@H](O)[C@@H](C)N3CCN(Cc4ccccc4)CC3)ccc2c1Cl |  | > 1000 µM | 24.5 mg/kg | 1250 nM | 375 nM |  | 200 mg/kg
